# Tn7 DDE FP: inhibitors of Tn7 peptide binding to fibrin DD(E), primary screen, biochemical, fluorescence polarization, human fibrin, Tn7 probe | Fibrinogen beta chain (Homo sapiens), P02675 | FP displacement of FITC-Tn7 peptide from fibrin DD(E); 0% = median of compound wells per plate | inhibition, % at 8.3 µM | hit rate 0.13% among 370,000 | AID 720508, 2013;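 active = inhibition above the mean of compounds falling within the control limits plus 3 SD of them, cut at about 14% in these data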;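 also: 0% = plate median of compound wells and 100% = 10 µM Aha-Tn7 peptide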
#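 Test system – human fibrin DD(E) · Times – 10 min preincubation, 3 h with tracer, room temperature · Detection – fluorescence polarization of the labelled Tn7 tracer · Measure – percent inhibition normalized to high-control wells · Benchmarks – high control wells with 10 µM unlabelled Aha-Tn7 peptide (full inhibition) · Repeats – singlicate testing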
# PLCb3 inh: human PLC-beta3 inhibitors, primary screen, biochemical, fluorescence | AID 720704, 2013 | hit rate 0.18% among 370,000 | inhibition, % at 12.2 µM | 1-phosphatidylinositol 4,5-bisphosphate phosphodiesterase beta-3 (Homo sapiens), Q01970 | Purified PLC-beta3, fluorogenic substrate; in the data active = inhibition above about 11%;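 also: 0% = median of compound wells on plate and 100% = full blocker control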
# KLK7 zymogen act: proKLK7 zymogen activators, primary screen, biochemical, fluorescence intensity; hit rate 0.9% among 370,000; AID 652039, 2013; Kallikrein-7 (Homo sapiens), P49862; purified proKLK7, EDANS-DABCYL substrate fluorescence; 100% is mature enzyme control, 0% vehicle; activation, % at 7 µM;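 active = activation above the mean of all tested compounds plus 3 SD, computed per campaign excluding outliers beyond control limits, cut at about 13% in these data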
# Tn6 DDE FP: inhibitors of Tn6 peptide binding to fibrin DD(E), primary screen, biochemical, fluorescence polarization, human fibrin, Tn6 probe. inhibition, % at 8.3 µM. hit rate 0.21% among 370,000. AID 720509, 2013. Fibrin DD(E) TRITC-Tn6 fluorescence polarization displacement;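 active = inhibition above a per-campaign cutoff: mean of compounds within control limits plus 3 SD, cut at about 15% in these data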;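 also: 0% = median of all compound wells on the plate and 100% = blocking peptide control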
# PLCg1 inh: PLC-gamma1 enzyme inhibitors, primary screen, biochemical, fluorescence, purified enzyme | hit rate 0.84% among 370,000 | inhibition, % at 12.2 µM | fluorogenic substrate | 1-phosphatidylinositol 4,5-bisphosphate phosphodiesterase gamma-1 (Homo sapiens), P19174
# CendR NRP1 mod: modulators of CendR peptide binding to NRP-1, primary screen, biochemical, fluorescence polarization, uHTS | Neuropilin-1 (Homo sapiens), O14786 | inhibition, % at 25 µM | FAM-RPARPAR peptide binding to NRP-1 | hit rate 0.85% among 360,000;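 active = inhibition or corrected inhibition above about 18%, plus a signal ratio from 0.5 to 1.5, limit read from the data, passing the limit was not always enough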
# PLCg1 ctr: PLC-gamma1 enzyme inhibitors, counter-screen for PLC-beta3 inhibitor project, biochemical, fluorescence. shares compounds with PLCg1 inh. purified PLC-gamma1, fluorogenic substrate. inhibition, % at 12.3 µM. hit rate 3.1% among 3,300. AID 743258, 2014
# PLCb3 confirm: PLC-beta3 inhibitor confirmation, biochemical, fluorescence, purified enzyme; shares compounds with PLCg1 inh; fluorogenic substrate fluorescence; inhibition, % at 12.3 µM; hit rate 1% among 3,300; in the data active = inhibition above about 11%
# Active calls of the source: *; i = inactive; x = not tested or not shown. Compounds with a hit are over-represented: about 3% of the library has one in this group of screens. Rule as the data show it, unless noted: active = inhibition above about 9.5%; inactive = the rest.
SMILES,Tn7 DDE FP,PLCb3 inh,KLK7 zymogen act,Tn6 DDE FP,PLCg1 inh,CendR NRP1 mod,PLCg1 ctr,PLCb3 confirm
COc1cccc(-c2cc3nc(-c4ccco4)cc(N4CCN(C(C)=O)CC4)n3n2)c1,-2,i,x,-13,i,x,x,x
N#Cc1cccc(NC(=O)O[C@@H]2CC[C@@]34CCCN3C(=O)CCC[C@H]4C2)c1,-6,3,x,1,-2,x,x,x
COc1cccc(C2(O)CCN(C(=O)C3CCC3)CC2)c1,-3,6,1,-3,12*,12,-1,7
Cc1cccc(C)c1NC(=O)[C@@H]1CC(=O)O[C@@H]1c1ccccc1,-2,1,1,0,-1,x,x,x
CC(=O)c1c(C)[nH]c(C(=O)Nc2cccc(C(F)(F)F)c2)c1C,-11,-3,0,6,3,18,x,x
Cc1ccc(S(=O)(=O)N2C=C(c3ccccc3)c3ccccc3-c3ccccc32)cc1,-2,-1,x,0,1,x,x,x
CCN1CCN(c2nc(N)c([N+](=O)[O-])c(Nc3ccc(C)cc3)n2)CC1,-3,8,0,0,13*,5,-6,5
O=C(NC1CCCCN(Cc2cccc(Cl)c2)C1=O)c1ccc(COc2ccccc2)cc1 (configuration not stated),3,2,1,-2,2,x,x,x
O=C(NC1CCCCN(Cc2cccc(Cl)c2)C1=O)c1ccc(Cl)cc1Cl (configuration not stated),-3,-1,0,-1,5,x,x,x
NC(=O)CC(NC(=O)Cc1cccc2ccccc12)c1ccc(N2CCCCCC2)c([N+](=O)[O-])c1 (configuration not stated),-9,13*,0,-1,14*,-3,10*,-3
CCC12CN3CC(CC)(CN(C1)C3c1ccc([N+](=O)[O-])o1)C2=O (configuration not stated),0,7,0,-3,11*,7,-4,0
COc1ccc(N2CC(C(=O)Nc3cc(C)on3)CC2=O)cc1 (configuration not stated),-4,0,0,0,1,-4,x,x
O=C(CSc1ncn[nH]1)Nc1ccc2c(c1)CCC2,-8,13*,0,3,6,-1,-4,0
Cc1ccc(C)c2sc(N3CCN(C(=O)c4ccc([N+](=O)[O-])o4)CC3)nc12,6,-6,0,9,1,2,x,x
N/C(=N\OC(=O)c1ccc(Cl)cc1Cl)c1ccncc1,-2,-6,1,1,-4,4,x,x
O=C(NCc1ccc(F)cc1)C(C(=O)NCc1ccc(F)cc1)c1ncc(C(F)(F)F)cc1Cl,3,8,0,-6,13*,1,-1,1
Cc1cnc(NC(=O)c2ccncc2)s1,3,-5,0,-5,11*,6,-5,-2
O=C(OCc1ccccc1)N1CCC2CC1c1ccc(N3CCN(Cc4ccccc4)CC3)cc12 (configuration not stated),3,14*,0,-1,5,x,-2,-1
CN1CCN(c2oc(COc3ccc(-c4ccccc4)cc3)nc2C#N)CC1,-2,6,1,-3,11*,-5,-9,-5
Cc1cccc(NC(=O)Cc2ccc(NC3=NC4CS(=O)(=O)CC4S3)cc2)c1 (configuration not stated),-7,4,-1,-6,9.7*,-7,-3,0
CCOc1ccccc1NC(=S)N(CCCN1CCOCC1)Cc1cn(C)c2ccccc12,0,-4,0,4,14*,-5,-2,2
